Laboratory results from ChEMBL document CHEMBL1154048, “Design, synthesis and pharmacological evaluation of new 1-[3-(4-arylpiperazin-1-yl)-2-hydroxy-propyl]-3,3-diphenylpyrrolidin-2-one derivatives with antiarrhythmic, antihypertensive, and alpha-adrenolytic activity” (Eur J Med Chem, 2009).
Activity calls are given as the source filed them.

Assays:
Rattus norvegicus [1] = test: Antiarrhythmic activity against adrenaline-induced arrhythmia in iv dosed rat assessed as inhibition of cardiac rhythm disturbance administered 15 mins before adrenaline challenge; assay type: functional; conditions: Heart
In short: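 Rats anaesthetized with thiopental 60 mg/kg ip received the compound i.v. 15 min before an i.v. adrenaline challenge. Rhythm disturbances were recorded for 15 min after adrenaline. Activity was defined as absence of premature beats and inhibition of disturbances versus controls. ED50 values, with confidence limits, were derived by Litchfield–Wilcoxon from three groups of six animals.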

[2] = target: T1, Adrenergic receptor alpha-1 (Rattus norvegicus, UniProt P15823+P23944+P43140); test: Displacement of [3H]prazosin from alpha1 adrenergic receptor in rat cerebral cortex by liquid scintillation counting; assay type: tissue-based
T1 sequence (P15823 whole entry): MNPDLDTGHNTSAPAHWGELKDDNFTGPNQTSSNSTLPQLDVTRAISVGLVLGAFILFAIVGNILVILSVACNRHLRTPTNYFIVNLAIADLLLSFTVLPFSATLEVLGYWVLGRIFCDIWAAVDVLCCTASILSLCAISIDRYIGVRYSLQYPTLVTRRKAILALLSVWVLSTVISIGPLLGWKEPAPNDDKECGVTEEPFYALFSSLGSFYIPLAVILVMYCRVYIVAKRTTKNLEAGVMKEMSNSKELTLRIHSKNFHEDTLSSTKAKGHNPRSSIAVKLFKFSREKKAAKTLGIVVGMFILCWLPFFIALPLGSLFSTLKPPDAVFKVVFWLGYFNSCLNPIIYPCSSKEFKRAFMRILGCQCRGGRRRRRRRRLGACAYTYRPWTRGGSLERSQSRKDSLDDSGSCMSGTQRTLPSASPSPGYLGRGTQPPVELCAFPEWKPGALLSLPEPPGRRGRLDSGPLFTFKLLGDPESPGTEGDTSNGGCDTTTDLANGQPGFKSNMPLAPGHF
T1 sequence (P23944 whole entry): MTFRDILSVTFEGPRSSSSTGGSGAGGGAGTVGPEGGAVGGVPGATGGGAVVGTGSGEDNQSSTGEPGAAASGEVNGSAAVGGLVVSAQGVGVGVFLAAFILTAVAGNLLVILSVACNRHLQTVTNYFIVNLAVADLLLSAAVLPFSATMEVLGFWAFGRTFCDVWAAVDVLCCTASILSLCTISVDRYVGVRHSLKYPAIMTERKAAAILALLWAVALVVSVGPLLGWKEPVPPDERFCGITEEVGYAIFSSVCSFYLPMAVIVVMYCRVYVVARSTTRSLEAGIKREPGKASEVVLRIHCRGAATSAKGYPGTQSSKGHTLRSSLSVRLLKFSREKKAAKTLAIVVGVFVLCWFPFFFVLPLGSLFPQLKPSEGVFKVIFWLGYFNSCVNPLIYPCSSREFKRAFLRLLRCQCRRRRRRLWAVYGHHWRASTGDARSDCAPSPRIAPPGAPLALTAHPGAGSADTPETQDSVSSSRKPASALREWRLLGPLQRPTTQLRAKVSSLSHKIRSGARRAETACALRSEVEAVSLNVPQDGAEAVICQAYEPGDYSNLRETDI
T1 sequence (P43140 whole entry): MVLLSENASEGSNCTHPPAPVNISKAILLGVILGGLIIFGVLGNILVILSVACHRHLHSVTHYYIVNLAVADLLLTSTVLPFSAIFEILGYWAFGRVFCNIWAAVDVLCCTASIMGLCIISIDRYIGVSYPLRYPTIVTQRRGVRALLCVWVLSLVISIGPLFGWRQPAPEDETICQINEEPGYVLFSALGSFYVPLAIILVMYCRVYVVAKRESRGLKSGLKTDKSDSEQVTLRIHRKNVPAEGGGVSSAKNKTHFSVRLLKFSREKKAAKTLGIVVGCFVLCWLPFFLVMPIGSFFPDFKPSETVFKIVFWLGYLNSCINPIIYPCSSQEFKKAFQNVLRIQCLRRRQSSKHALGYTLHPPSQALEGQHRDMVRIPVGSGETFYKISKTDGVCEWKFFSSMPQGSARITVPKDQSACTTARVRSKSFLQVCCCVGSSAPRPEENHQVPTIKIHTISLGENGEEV
In short: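 Rat cerebral cortex was homogenized in ice-cold 50 mM Tris–HCl pH 7.6, centrifuged 20 000 × g for 20 min at 0–4 °C, and washed once more. Membranes were incubated with [3H]prazosin 0.2 nM and seven to eight compound concentrations (10^-11–10^-4 M), with phentolamine defining nonspecific binding. Bound ligand was filtered on glass fiber and counted by liquid scintillation. Runs were in duplicate, and Ki was calculated by Cheng–Prusoff.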

Rattus norvegicus [3] = test: Hypotensive activity in normotensive Wistar rat assessed as decrease in diastolic blood pressure at 20 mg/kg, iv administered as single dose; assay type: functional, organism-based; set-up: dose 20 mg/kg; conditions: Artery
Rattus norvegicus [4] = species: Rattus norvegicus; test: Hypotensive activity in Wistar rat assessed as reduction in epinephrine-induced systolic blood pressure response; assay type: functional, organism-based; conditions: Artery
In short: (§1)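 In anaesthetized rats, pressor responses were evoked by i.v. epinephrine, norepinephrine or methoxamine. Blood pressure was recorded through a heparin-saline-filled cannula in the carotid artery.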

Rattus norvegicus [5] = species: Rattus norvegicus; test: Hypotensive activity in Wistar rat assessed as reduction in norepinephrine-induced systolic blood pressure response; assay type: functional, organism-based; conditions: Artery; in short: as §1
Rattus norvegicus [6] = test: Hypotensive activity in normotensive Wistar rat assessed as decrease in systolic blood pressure at 20 mg/kg, iv administered as single dose; assay type: functional, organism-based; set-up: dose 20 mg/kg; conditions: Artery
[7] = target: T2, Adrenergic receptor alpha-2 (Rattus norvegicus, UniProt P22086+P19328+P22909); test: Displacement of [3H]clonidine from alpha2 adrenergic receptor in rat cerebral cortex by liquid scintillation counting; assay type: tissue-based
T2 sequence (P22086 whole entry): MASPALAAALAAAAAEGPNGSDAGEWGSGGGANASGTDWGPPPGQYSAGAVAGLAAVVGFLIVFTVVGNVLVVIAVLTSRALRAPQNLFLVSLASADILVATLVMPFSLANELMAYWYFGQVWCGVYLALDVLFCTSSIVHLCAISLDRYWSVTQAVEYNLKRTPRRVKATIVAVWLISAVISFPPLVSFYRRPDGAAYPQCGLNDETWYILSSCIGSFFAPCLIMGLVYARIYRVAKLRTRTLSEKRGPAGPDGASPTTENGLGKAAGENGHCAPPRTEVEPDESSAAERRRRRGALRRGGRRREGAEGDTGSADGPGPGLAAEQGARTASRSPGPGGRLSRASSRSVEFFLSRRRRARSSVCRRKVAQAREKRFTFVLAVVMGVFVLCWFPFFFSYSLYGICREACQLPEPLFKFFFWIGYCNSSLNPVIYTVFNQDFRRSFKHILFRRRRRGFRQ
T2 sequence (P19328 whole entry): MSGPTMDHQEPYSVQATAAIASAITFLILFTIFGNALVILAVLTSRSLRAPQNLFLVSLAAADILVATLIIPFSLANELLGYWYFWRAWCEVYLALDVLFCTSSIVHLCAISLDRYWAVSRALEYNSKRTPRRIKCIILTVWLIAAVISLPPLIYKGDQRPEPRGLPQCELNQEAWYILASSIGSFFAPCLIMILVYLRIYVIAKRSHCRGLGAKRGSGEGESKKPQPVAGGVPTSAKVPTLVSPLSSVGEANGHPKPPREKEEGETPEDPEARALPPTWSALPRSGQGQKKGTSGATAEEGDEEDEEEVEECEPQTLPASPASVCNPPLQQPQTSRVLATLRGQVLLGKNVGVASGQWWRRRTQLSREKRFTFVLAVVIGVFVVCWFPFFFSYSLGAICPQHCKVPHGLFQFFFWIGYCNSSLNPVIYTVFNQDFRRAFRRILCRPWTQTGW
T2 sequence (P22909 whole entry): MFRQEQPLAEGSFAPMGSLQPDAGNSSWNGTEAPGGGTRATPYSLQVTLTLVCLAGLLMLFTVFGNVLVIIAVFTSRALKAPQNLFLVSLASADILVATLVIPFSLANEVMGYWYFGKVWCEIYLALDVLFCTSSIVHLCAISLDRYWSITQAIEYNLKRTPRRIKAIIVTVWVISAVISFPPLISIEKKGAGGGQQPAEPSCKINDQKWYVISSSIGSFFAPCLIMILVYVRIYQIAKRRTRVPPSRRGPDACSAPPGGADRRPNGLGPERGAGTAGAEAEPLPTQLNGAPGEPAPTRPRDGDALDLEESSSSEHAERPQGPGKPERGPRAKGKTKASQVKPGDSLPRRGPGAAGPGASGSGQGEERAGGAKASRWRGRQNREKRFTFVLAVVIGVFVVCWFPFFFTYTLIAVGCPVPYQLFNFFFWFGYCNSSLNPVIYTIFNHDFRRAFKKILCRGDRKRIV
In short: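 Rat cerebral cortex membranes were prepared in ice-cold 50 mM Tris–HCl pH 7.6 (20 000 × g, 20 min, 0–4 °C, washed twice). They were incubated with [3H]clonidine 2 nM and seven to eight compound concentrations (10^-11–10^-4 M), with excess unlabelled clonidine defining nonspecific binding. Samples were glass-fiber filtered and counted by liquid scintillation, in duplicate. Ki was calculated by Cheng–Prusoff.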

Rattus norvegicus [8] = species: Rattus norvegicus; test: Hypotensive activity in Wistar rat assessed as reduction in methoxamine-induced systolic blood pressure response; assay type: functional, organism-based; conditions: Artery; in short: as §1

Row | pKi [2] | pKi [7] | Compound | ED50 (Rattus norvegicus [1]) | Activity (Rattus norvegicus [3]) | Activity (Rattus norvegicus [4]) | Activity (Rattus norvegicus [5]) | Activity (Rattus norvegicus [6]) | Activity (Rattus norvegicus [8])
1 | – | – | c1ccc(CC2=NCCN2)cc1 [TOLAZOLINE] | 1.05 mg/kg | – | – | – | – | –
2 | 5.68 | 5.32 | Cl.Cl.O=C1N(CC(O)CN2CCN(c3ccc(F)cc3)CC2)CCC1(c1ccccc1)c1ccccc1 (stereo not given) | – | inactive | inactive | inactive | inactive | inactive
3 | 5.72 | 4.54 | O=C1CCCN1CC(O)CN1CCN(c2ccccc2)CC1 (stereo not given) | 7.6 mg/kg | – | – | – | – | –
4 | – | – | CC(C)NCC(O)COc1cccc2ccccc12 (stereo not given) [PROPRANOLOL] | 7.6 mg/kg | – | – | – | – | –
5 | 6.57 | 5.27 | O=C1CCCN1CC(O)CN1CCN(C(c2ccccc2)c2ccccc2)CC1 (stereo not given) | inactive | – | – | – | – | –
